Activity calls are given as the source filed them. No cut-off for these calls is given here.
How the values were obtained:
[1] = target: T1, Telomerase reverse transcriptase (Homo sapiens, UniProt O14746); test: Inhibition of TERT transcriptional activity in human H1299 cells assessed SEAP activity at 10 uM incubated for 24 hrs by SEAP assay; assay type: cell-based; parameters: scale not given: the % may be the effect or the level left
Outline: (§1)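 H1299 stable clones carry the hTERT promoter (−3338 to +1 bp) upstream of SEAP, introduced by electroporation and selected with G418. About 2 × 10³ cells per well were grown 24 h at 37 °C, given fresh medium, then drug for 24 h. Collected media were heated at 65 °C for 10 min, mixed with equal SEAP buffer (2 M diethanolamine, 1 mM MgCl₂, 20 mM L-homoarginine) and p-nitrophenyl phosphate at 12 mM final.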

[2] = target: T1, Telomerase reverse transcriptase; test: Inhibition of TERT transcriptional activity in human H1299 cells assessed SEAP activity at 1 uM incubated for 24 hrs by SEAP assay; assay type: cell-based; parameters: scale not given: the % may be the effect or the level left; outline: as §1
[3] = Cytotoxicity against human H1299 cells assessed as cell viability at 10 uM after 48 hrs by MTT assay; assay type: functional; conditions: NCI-H1299, 48 h, read-out: Activity
Outline: (§2)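 H1299 cells at about 2 × 10³ per well were grown 24 h at 37 °C in 5% CO₂. Compounds were dissolved in DMSO just before use and diluted into complete medium. After 48 h exposure, MTT was added for 4 h at 37 °C, then lysis buffer (20% SDS, 50% DMF) for 16 h at 37 °C. Absorbance was read at 550 nm.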

[4] = target: T1, Telomerase reverse transcriptase; test: Inhibition of TERT transcriptional activity in human H1299 cells assessed SEAP activity at 100 uM incubated for 24 hrs by SEAP assay; assay type: cell-based; parameters: scale not given: the % may be the effect or the level left; outline: as §1
[5] = Cytotoxicity against human H1299 cells assessed as cell viability at 1 uM after 48 hrs by MTT assay; assay type: functional; conditions: NCI-H1299, 48 h, read-out: Activity; outline: as §2
PC-3 = test: Growth inhibition of human PC3 cells after 48 hrs by SRB assay; assay type: functional, cell-based; conditions: PC-3, 48 h
Outline: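 PC-3 cells were seeded in medium with 5% FBS; after 24 h a plate was fixed with 10% TCA as T₀. Vehicle (0.1% DMSO) or compound was given for 48 h, then cells were TCA-fixed, stained with 0.4% SRB in 1% acetic acid, solubilized in 10 mM Trizma base and read at 515 nm. IC₅₀ is the concentration halving the protein increase seen in controls.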

[6] = Cytotoxicity against human H1299 cells assessed as cell viability at 100 uM after 48 hrs by MTT assay; assay type: functional; conditions: NCI-H1299, 48 h, read-out: Activity; outline: as §2
[7] = target: T1, Telomerase reverse transcriptase; test: Inhibition of TERT activity in human H1299 cells homogenates incubated for 5 mins at 100 uM by TRAP assay; assay type: cell-free
Outline: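 Telomerase-active extracts were prepared from H1299 cells, and lysate protein was measured against BSA standards. Compounds were tested in the TRAP assay, with RNase A-treated extracts as negative controls.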

T1 sequence (O14746 whole entry): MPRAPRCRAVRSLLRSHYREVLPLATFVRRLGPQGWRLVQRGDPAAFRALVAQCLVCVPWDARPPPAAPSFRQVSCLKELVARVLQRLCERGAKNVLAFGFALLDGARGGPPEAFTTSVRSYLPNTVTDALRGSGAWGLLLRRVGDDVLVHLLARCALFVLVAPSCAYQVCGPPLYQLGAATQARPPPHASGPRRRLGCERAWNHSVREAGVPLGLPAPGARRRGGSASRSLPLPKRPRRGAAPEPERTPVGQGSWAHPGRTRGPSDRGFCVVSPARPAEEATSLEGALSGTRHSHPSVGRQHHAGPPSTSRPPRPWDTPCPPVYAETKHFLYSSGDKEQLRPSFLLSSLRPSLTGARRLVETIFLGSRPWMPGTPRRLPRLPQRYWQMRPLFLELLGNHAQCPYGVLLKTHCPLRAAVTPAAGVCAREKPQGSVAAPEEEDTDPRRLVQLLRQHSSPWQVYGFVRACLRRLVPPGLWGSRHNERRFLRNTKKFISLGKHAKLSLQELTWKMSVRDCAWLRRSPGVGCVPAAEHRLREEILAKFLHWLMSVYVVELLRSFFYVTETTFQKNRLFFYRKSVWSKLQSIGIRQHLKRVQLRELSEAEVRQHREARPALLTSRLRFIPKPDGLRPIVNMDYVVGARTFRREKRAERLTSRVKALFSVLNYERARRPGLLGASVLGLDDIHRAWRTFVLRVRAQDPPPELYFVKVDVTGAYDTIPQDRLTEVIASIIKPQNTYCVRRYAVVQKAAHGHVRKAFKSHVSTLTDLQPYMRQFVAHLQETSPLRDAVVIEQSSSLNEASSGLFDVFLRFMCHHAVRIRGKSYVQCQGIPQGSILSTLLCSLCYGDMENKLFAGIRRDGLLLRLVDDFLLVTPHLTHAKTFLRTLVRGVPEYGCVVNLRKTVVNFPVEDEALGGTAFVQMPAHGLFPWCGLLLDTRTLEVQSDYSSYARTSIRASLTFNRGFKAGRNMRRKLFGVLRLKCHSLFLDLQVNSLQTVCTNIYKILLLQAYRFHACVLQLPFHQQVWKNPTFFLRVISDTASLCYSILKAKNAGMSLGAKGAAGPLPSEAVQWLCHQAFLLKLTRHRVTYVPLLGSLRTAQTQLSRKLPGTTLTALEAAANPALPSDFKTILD

Row | Activity [1] | Activity [2] | Activity [4] | IC50 (PC-3) | TERT inhibition (active/not active) [7] | SMILES | viability at 10 µM [3] | viability at 1 µM [5] | viability at 100 µM [6]
1 | 69% | 90% | 7% | 21 µM | inactive | CN(Cc1nc2ccc3c(c2[nH]1)C(=O)c1ccccc1C3=O)CC1OCCO1 | 90% | 104% | 28%
2 | 13% | 87% | 0% | > 30 µM | inactive | O=C(CCCl)Nc1ccc2c(c1NC(=O)CCCl)C(=O)c1ccccc1C2=O | 34% | 94% | 6%
3 | 0% | 69% | 3% | 5.1 µM | inactive | O=C1c2ccccc2C(=O)c2c1ccc1nc(CCl)[nH]c21 | 0% | 82% | 0%
4 | 96% | 97% | 14% | 21.6 µM | inactive | O=C1c2ccccc2C(=O)c2c1ccc1nc(CN3CCC4(CC3)OCCO4)[nH]c21 | 79% | 103% | 15%
5 | 30% | 105% | 3% | 15.3 µM | inactive | COc1cccc(N2CCN(Cc3nc4ccc5c(c4[nH]3)C(=O)c3ccccc3C5=O)CC2)c1 | 58% | 81% | 24%
6 | 45% | 84% | 0% | 8.8 µM | inactive | CN(C)Cc1nc2ccc3c(c2[nH]1)C(=O)c1ccccc1C3=O | 64% | 99% | 0%
7 | 77% | 102% | 12% | > 30 µM | inactive | CN(Cc1nc2ccc3c(c2[nH]1)C(=O)c1ccccc1C3=O)Cc1c2ccccc2cc2ccccc12 | 84% | 98% | 42%
8 | 63% | 88% | 1% | > 30 µM | inactive | O=C1c2ccccc2C(=O)c2c1ccc1nc(CCN3CCN(c4ccccn4)CC3)[nH]c21 | 93% | 98% | 57%
9 | 89% | 87% | 4% | > 30 µM | inactive | O=C1c2ccccc2C(=O)c2c1ccc1nc(CNCc3cccc(C(F)(F)F)c3)[nH]c21 | 110% | 114% | 32%
10 | 66% | 107% | 4% | 10.5 µM | inactive | O=C1c2ccccc2C(=O)c2c1ccc1nc(CN3CCCCCC3)[nH]c21 | 85% | 104% | 0%
11 | 39% | 97% | 0% | 7.5 µM | inactive | CCN(C)Cc1nc2ccc3c(c2[nH]1)C(=O)c1ccccc1C3=O | 65% | 99% | 0%
12 | 92% | 111% | 19% | 27.9 µM | inactive | O=C1c2ccccc2C(=O)c2c1ccc1nc(CN3CCN(c4ncccn4)CC3)[nH]c21 | 74% | 85% | 28%
13 | 81% | 87% | 0% | > 30 µM | inactive | O=C1c2ccccc2C(=O)c2c1ccc1nc(CNCc3ccccc3C(F)(F)F)[nH]c21 | 96% | 99% | 6%
14 | 78% | 103% | 0% | 16.7 µM | inactive | O=C1c2ccccc2C(=O)c2c1ccc1nc(CN3CCN(c4ccccc4F)CC3)[nH]c21 | 77% | 88% | 15%
15 | 0% | 86% | 0% | 6.4 µM | inactive | O=C1c2ccccc2C(=O)c2c1ccc1nc(CN(Cc3ccccn3)Cc3ccccn3)[nH]c21 | 13% | 101% | 0%
16 | 1% | 77% | 0% | 6.7 µM | inactive | CC(C)N(C)Cc1nc2ccc3c(c2[nH]1)C(=O)c1ccccc1C3=O | 23% | 96% | 0%
17 | 75% | 75% | 1% | 22.5 µM | inactive | O=C1c2ccccc2C(=O)c2c1ccc1nc(CNCc3ccc4c(c3)OCO4)[nH]c21 | 103% | 109% | 14%
18 | 34% | 96% | 0% | 17.1 µM | inactive | CCCN(C)Cc1nc2ccc3c(c2[nH]1)C(=O)c1ccccc1C3=O | 80% | 93% | 0%
19 | 93% | 103% | 37% | > 30 µM | inactive | O=C1c2ccccc2C(=O)c2c1ccc1nc(CCN3CCN(c4ccccc4)CC3)[nH]c21 | 96% | 94% | 65%
20 | 7% | 74% | 0% | 17.3 µM | inactive | CN1CCN(CCc2nc3ccc4c(c3[nH]2)C(=O)c2ccccc2C4=O)CC1 | 32% | 87% | 0%
21 | – | 99% | 18% | – | inactive | Nc1ccc2c(c1N)C(=O)c1ccccc1C2=O | 95% | 105% | 39%
22 | 97% | 102% | 26% | 12.4 µM | inactive | O=C1c2ccccc2C(=O)c2c1ccc1nc(CN3CCOCC3)[nH]c21 | 71% | 90% | 13%
23 | 11% | 98% | 0% | > 30 µM | inactive | O=C1c2ccccc2C(=O)c2c1ccc1nc(CN3CCN(Cc4ccccc4)CC3)[nH]c21 | 51% | 93% | 13%
24 | 77% | 115% | 5% | 6.7 µM | inactive | O=C1c2ccccc2C(=O)c2c1ccc1nc(CN3CCSCC3)[nH]c21 | 77% | 92% | 1%
25 | 78% | 105% | 0% | 18.7 µM | inactive | COc1cccc(CN(C)Cc2nc3ccc4c(c3[nH]2)C(=O)c2ccccc2C4=O)c1 | 98% | 97% | 9%
26 | 97% | 102% | 26% | > 30 µM | inactive | CC1CCN(Cc2nc3ccc4c(c3[nH]2)C(=O)c2ccccc2C4=O)CC1 | 110% | 114% | 32%

Row | SMILES | Activity [1] | Activity [2] | Activity [4] | IC50 (PC-3) | TERT inhibition (active/not active) [7] | viability at 10 µM [3] | viability at 1 µM [5] | viability at 100 µM [6]
27 | O=C1c2ccccc2C(=O)c2c1ccc1nc(CCCl)[nH]c21 | 83% | 95% | 8% | 5.2 µM | inactive | 86% | 91% | 40%

From ChEMBL document CHEMBL2331225, “Structure-based design, synthesis and evaluation of novel anthra[1,2-d]imidazole-6,11-dione derivatives as telomerase inhibitors and potential for cancer polypharmacology” (Eur J Med Chem, 2013)
